The source of these data is ChEMBL document CHEMBL3860038, “Discovery of (R,E)-N-(7-Chloro-1-(1-[4-(dimethylamino)but-2-enoyl]azepan-3-yl)-1H-benzo[d]imidazol-2-yl)-2-methylisonicotinamide (EGF816), a Novel, Potent, and WT Sparing Covalent Inhibitor of Oncogenic (L858R, ex19del) and Resistant (T790M) EGFR Mutants for the Treatment of EGFR Mutant …” (J Med Chem, 2016).

The term IC50 denotes the concentration needed to halve the response being measured. The term T/C denotes the ratio of treated to control.

Bounds are passed on as bounds.

One data set deals with T1, Epidermal growth factor receptor (Homo sapiens, UniProt P00533, L858R/T790M). The data set is described as follows: Inhibition of N-terminal 6x-HIS-tagged human recombinant EGFR (696 to 1022 residues) L858R/T790M mutant expressed in Sf9 cells pre-incubated for 0 mins followed by 1 mM ATP addition by HTRF assay.
T1 sequence (P00533 25-1210 T790M/L858R limits assumed): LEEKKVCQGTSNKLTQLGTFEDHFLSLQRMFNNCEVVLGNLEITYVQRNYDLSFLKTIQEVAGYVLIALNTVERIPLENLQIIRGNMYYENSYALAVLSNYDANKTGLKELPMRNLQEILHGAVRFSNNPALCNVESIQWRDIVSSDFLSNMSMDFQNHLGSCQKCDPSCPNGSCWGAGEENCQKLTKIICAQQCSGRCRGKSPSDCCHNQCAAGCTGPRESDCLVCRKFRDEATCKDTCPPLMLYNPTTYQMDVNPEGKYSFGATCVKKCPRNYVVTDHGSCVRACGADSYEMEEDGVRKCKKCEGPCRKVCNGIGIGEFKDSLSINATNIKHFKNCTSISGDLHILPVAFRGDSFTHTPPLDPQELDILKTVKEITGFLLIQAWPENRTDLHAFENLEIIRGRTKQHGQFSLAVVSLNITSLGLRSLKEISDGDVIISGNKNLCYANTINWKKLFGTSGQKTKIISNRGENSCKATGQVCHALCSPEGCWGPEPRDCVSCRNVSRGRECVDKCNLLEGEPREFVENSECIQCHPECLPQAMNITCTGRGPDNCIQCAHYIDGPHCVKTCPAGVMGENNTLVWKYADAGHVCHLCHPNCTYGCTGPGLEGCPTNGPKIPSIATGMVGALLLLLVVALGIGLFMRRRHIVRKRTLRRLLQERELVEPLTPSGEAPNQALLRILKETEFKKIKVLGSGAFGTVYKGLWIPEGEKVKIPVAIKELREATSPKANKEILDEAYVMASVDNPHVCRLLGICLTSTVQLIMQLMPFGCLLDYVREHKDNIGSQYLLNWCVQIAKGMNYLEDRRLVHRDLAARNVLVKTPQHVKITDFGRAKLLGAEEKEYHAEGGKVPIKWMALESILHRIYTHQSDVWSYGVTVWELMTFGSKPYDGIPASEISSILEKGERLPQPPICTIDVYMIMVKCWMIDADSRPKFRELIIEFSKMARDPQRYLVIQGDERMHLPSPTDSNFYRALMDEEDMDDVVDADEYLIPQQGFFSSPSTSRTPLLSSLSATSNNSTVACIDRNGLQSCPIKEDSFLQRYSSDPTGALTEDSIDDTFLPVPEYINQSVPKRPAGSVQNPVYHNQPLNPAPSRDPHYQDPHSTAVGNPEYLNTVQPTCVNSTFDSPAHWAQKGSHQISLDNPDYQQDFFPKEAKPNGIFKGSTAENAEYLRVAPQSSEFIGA
Settings: not given
Put shortly:
(§1)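 HTRF kinase assay on the EGFR L858R-T790M kinase domain at 1 mM ATP. Compound with either no preincubation or a 90 min enzyme/compound preincubation.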
Regarding `C=CC(=O)N[C@H]1CC[C@H](n2c(NC(=O)c3cccc(C(F)(F)F)c3)nc3cc(C)ccc32)CC1`, the IC50 was more than 50 µM.
For `C=CC(=O)Nc1ccc(-n2c(NC(=O)c3cccc(C(F)(F)F)c3)nc3cc(C)ccc32)cc1`, the IC50 was more than 50 µM.
For `C=CC(=O)N[C@H]1CCCC[C@H]1n1c(NC(=O)c2cccc(C(F)(F)F)c2)nc2cc(C)ccc21` (racemic), the 50% inhibitory concentration (IC50) is more than 50 µM.
Consider `C=CC(=O)Nc1ccccc1-n1c(NC(=O)c2cccc(C(F)(F)F)c2)nc2cc(C)ccc21`, for which the IC50 is more than 50 µM.
The same measure, in the same setting: the value for `C=CC(=O)N1CCC(n2c(NC(=O)c3cccc(C(F)(F)F)c3)nc3cc(C)ccc32)CC1` was more than 37.7 µM; that for `C=CC(=O)NC1CCC(n2c(NC(=O)c3cccc(C(F)(F)F)c3)nc3cc(C)ccc32)C1` (stereo unspecified) was more than 50 µM.
The same measure, in the same setting: the value for `C=CC(=O)NCCn1c(NC(=O)c2cccc(C(F)(F)F)c2)nc2cc(C)ccc21` was more than 50 µM.
Consider `C=CC(=O)N[C@@H]1CCCC[C@H]1n1c(NC(=O)c2cccc(C(F)(F)F)c2)nc2cc(C)ccc21` (racemic), for which the concentration for half-maximal inhibition (IC50) is more than 50 µM.
Same read-out and setting: the value for `C=CC(=O)N1CC(n2c(NC(=O)c3cccc(C(F)(F)F)c3)nc3cc(C)ccc32)C1` was more than 50 µM; that for `C=CC(=O)N1CCCC(n2c(NC(=O)c3cccc(C(F)(F)F)c3)nc3cc(C)ccc32)CC1` (stereo unspecified) was more than 50 µM.

Tested on in a further data set: not listed separately
The data set can be described thus: Inhibition of EGFR E746 to A750 deletion mutant phosphorylation in human patient derived HCC827 cells incubated for 3 hrs by ELISA method. It is filed as cell-based. The following applies: HCC827, 3 h. Put shortly: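 HCC827 cells plated at 7500/well in 5% FBS/RPMI and left overnight at 37 °C. Then 3 h with a 12-point compound dilution series, no EGF stimulation. Lysed in Triton/protease/phosphatase-inhibitor buffer. Phospho-EGFR (Y1173) read by sandwich ELISA: anti-EGFR capture, anti-phospho-EGFR, anti-rabbit-HRP, chemiluminescence. IC50 from at least duplicates.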
Take `C=CC(=O)Nc1cccc(Nc2nc(Nc3ccc(N4CCN(C(C)=O)CC4)cc3OC)ncc2C(F)(F)F)c1` [ROCILETINIB]: 0.0095 µM corresponded to half-maximal inhibition (IC50).

Tested on in the next data set: not listed separately
The data set can be described thus: Glutathione reactivity assessed as GSH adduct formation incubated for 1 hr using 10 mM glutathione.
Settings: not given
The procedure, abridged: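 Compound incubated 1 h with 10 mM glutathione; GSH adduct formation measured.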
`CN(C)C/C=C/C(=O)Nc1cc2c(Nc3ccc(F)c(Cl)c3)ncnc2cc1O[C@H]1CCOC1` [AFATINIB]: the Drug metabolism turned out to be 60%.
Still for that read-out and setting: for `Cc1cc(C(=O)Nc2nc3cccc(Cl)c3n2[C@@H]2CCCCN(C(=O)/C=C/CN(C)C)C2)ccn1` the value was less than 5%.

Tested on in the next data set: not listed separately
The data set is described as follows: Antitumor activity against human NCI-H1975 cells xenografted in Foxn1 nude mouse assessed as reduction in tumor volume at 25 mg/kg, po qd for 5 days relative to untreated control.
Settings: not given
It is filed as functional. Put shortly: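 Female Foxn1 nude mice, H1975 cells inoculated subcutaneously. Randomized into groups once tumors reached 150−200 mm³, then dosed by oral gavage once daily for 5 days in 0.5% MC/0.5% Tween80 suspension (10 μL/g). Tumor volumes by caliper, (length × width × width)/2. %T/C = 100 × ΔT/ΔC, or % regression = 100 × ΔT/T_initial when ΔT < 0. Body weight recorded daily.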
As to `CN(C)C/C=C/C(=O)Nc1cc2c(Nc3ccc(F)c(Cl)c3)ncnc2cc1O[C@H]1CCOC1` [AFATINIB], the T/C amounted to 38%.

A further data set has as its target T1, Epidermal growth factor receptor. The data set is described as follows: Inhibition of N-terminal 6x-HIS-tagged human recombinant EGFR (696 to 1022 residues) L858R/T790M mutant expressed in Sf9 cells pre-incubated for 90 mins followed by 1 mM ATP addition by HTRF assay.
Settings: not given
Put shortly:
as §1
For `C=CC(=O)N[C@H]1CC[C@H](n2c(NC(=O)c3cccc(C(F)(F)F)c3)nc3cc(C)ccc32)CC1`, the half-inhibitory concentration (IC50) was more than 50 µM.
As to `C=CC(=O)Nc1ccc(-n2c(NC(=O)c3cccc(C(F)(F)F)c3)nc3cc(C)ccc32)cc1`, the IC50 is more than 50 µM.
As for `C=CC(=O)N[C@H]1CCCC[C@H]1n1c(NC(=O)c2cccc(C(F)(F)F)c2)nc2cc(C)ccc21` (racemic), the IC50 is more than 50 µM.
The same measure, in the same setting: the value for `C=CC(=O)Nc1ccccc1-n1c(NC(=O)c2cccc(C(F)(F)F)c2)nc2cc(C)ccc21` was more than 32.8 µM; that for `C=CC(=O)N1CCC(n2c(NC(=O)c3cccc(C(F)(F)F)c3)nc3cc(C)ccc32)CC1` was 16.5 µM; that for `C=CC(=O)NC1CCC(n2c(NC(=O)c3cccc(C(F)(F)F)c3)nc3cc(C)ccc32)C1` (stereo unspecified) was 6.81 µM.
Still for that read-out and setting: the value for `C=CC(=O)NCCn1c(NC(=O)c2cccc(C(F)(F)F)c2)nc2cc(C)ccc21` was more than 50 µM.
Same read-out and setting: the value for `C=CC(=O)N[C@@H]1CCCC[C@H]1n1c(NC(=O)c2cccc(C(F)(F)F)c2)nc2cc(C)ccc21` (racemic) was more than 50 µM.
Take `C=CC(=O)N1CC(n2c(NC(=O)c3cccc(C(F)(F)F)c3)nc3cc(C)ccc32)C1`: the half-maximal inhibitory concentration (IC50) is more than 50 µM.
Same read-out and setting: the value for `C=CC(=O)N1CCCC(n2c(NC(=O)c3cccc(C(F)(F)F)c3)nc3cc(C)ccc32)CC1` (stereo unspecified) was more than 50 µM.

The subject of a further data set is Mus musculus. The data set can be described thus: Toxicity in human NCI-H1975 cells xenografted Foxn1 nude mouse assessed as change in body weight at 25 mg/kg, po qd for 5 days (reference value: […]). The format is organism-based. The following applies: in vivo, 120 h. For orientation: In xenograft studies the graft and the host belong to different species.
`CN(C)C/C=C/C(=O)Nc1cc2c(Nc3ccc(F)c(Cl)c3)ncnc2cc1O[C@H]1CCOC1` [AFATINIB]: the Activity is -2.4%.

Tested on in a further data set: not listed separately
The data set is described as follows: Time duration during which free plasma concentration stays above in-vitro IC50 level in human NCI-H1975 cells xenografted Foxn1 nude mouse at 25 mg/kg, po qd for 5 days. The following applies: in vivo, 120 h. The format is ADME, organism-based. The procedure, abridged: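 H1975 xenografts in Foxn1 nude mice, oral dosing once daily for 5 days. Plasma sampled after the last dose on day 5, at 30 min, 3 h, 7 h and 24 h. Free drug exposure was compared with in vitro cellular IC50 across the dosing interval.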
For the compound `CN(C)C/C=C/C(=O)Nc1cc2c(Nc3ccc(F)c(Cl)c3)ncnc2cc1O[C@H]1CCOC1` [AFATINIB], the Time result is listed as “<= 14 hr”.
